Results: paper PMC3752840 (Journal of the American Chemical Society, 2013)
Values joined by “and” are separate entries in the source; they are usually repeats but may differ in a detail not shown here. Identical values can stand only once. Square brackets hold non-standard residues; d marks the D form. Peptide text beside a SMILES is read from it. * marks the point of attachment. Heptanoyl = CCCCCCC(=O)*; Octanoyl = CCCCCCCC(=O)*

How the values were obtained:
human calpain-I = target: T1, human calpain-I (Homo sapiens, UniProt P07384); assay: Calpain IC50, Suc-LLVY-AMC fluorescence assay; type: biochemical
T1 sequence (P07384 1-714): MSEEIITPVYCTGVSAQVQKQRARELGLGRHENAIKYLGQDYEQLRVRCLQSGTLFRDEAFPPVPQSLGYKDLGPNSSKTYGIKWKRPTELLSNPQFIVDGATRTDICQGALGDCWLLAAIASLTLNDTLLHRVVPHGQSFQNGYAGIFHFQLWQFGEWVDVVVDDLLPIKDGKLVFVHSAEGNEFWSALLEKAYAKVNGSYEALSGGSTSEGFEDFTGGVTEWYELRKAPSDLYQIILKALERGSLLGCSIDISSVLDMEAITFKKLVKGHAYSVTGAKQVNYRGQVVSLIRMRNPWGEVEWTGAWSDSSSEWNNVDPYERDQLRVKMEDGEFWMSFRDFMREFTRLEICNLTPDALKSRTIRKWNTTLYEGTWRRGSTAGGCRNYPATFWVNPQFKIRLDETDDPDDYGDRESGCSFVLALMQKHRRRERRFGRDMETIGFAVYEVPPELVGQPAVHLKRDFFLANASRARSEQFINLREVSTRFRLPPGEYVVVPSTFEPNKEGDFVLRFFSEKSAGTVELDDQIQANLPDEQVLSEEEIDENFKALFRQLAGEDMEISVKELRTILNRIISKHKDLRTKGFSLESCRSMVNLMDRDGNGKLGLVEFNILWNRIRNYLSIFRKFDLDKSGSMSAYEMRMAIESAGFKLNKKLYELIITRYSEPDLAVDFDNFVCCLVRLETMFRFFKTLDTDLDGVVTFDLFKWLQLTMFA
T1 sequence (P04632 1-268 partner): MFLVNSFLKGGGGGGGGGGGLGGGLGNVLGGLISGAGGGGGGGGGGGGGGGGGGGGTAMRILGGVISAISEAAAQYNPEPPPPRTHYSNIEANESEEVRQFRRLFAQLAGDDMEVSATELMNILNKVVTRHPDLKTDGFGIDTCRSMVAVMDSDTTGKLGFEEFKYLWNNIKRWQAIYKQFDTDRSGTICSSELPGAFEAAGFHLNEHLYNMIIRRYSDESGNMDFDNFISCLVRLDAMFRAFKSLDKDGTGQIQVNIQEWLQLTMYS

[1] = target: human 20S proteasome, chymotrypsin-like activity (Homo sapiens, UniProt P28074); assay: Proteasome inhibition assay, chymotrypsin-like activity; type: biochemical
Outline: (§1)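 Human 20S proteasome (1 nM) in 10 mM Tris-HCl, 0.035% SDS, pH 7.4, preincubated with test compound for 15 min at RT. Fluorogenic substrate then added at 5 µM: Suc-LLVY-AMC for chymotrypsin-like activity, Z-LLE-AMC for caspase-like activity. Fluorescence read at 380/460 nm; IC50 calculated from initial rates.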

[2] = target: human 20S proteasome, caspase-like activity (Homo sapiens, UniProt P28072); assay: Proteasome inhibition assay, caspase-like activity; type: biochemical
Outline: as §1

[3] = tested on: U-937 histiocytic lymphoma cell line; type: cell-based, human; details: 72 h
papain = target: T2, papain (Carica papaya, UniProt P00784); assay: biochemical
T2 sequence (P00784 134-345): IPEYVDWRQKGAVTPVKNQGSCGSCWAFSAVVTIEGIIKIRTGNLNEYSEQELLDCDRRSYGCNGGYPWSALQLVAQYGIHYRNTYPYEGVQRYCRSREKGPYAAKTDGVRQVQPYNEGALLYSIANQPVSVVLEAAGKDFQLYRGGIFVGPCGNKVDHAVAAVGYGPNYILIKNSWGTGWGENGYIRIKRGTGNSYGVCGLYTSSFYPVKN

[4] = tested on: FR4 multiple myeloma cell line; type: cell-based, human; details: 72 h
[5] = tested on: MM.M1S multiple myeloma cell line; type: cell-based, human; details: 72 h, CellTiter-Glo; compound 3 no inhibition up to 80 µM
human 20S proteasome = human 20S proteasome (Homo sapiens, UniProt P28072+P28074); assay: Proteasome inhibition assay; type: biochemical; details: two proteasome activities, which is which not stated
[6] = CellTiter-Glo, compound 3 no inhibition up to 80 µM

Molecule `CCCCCCCC(=O)N[C@H](C(=O)N[C@@H](CCC(N)=O)C(=O)N[C@H](C(=O)N[C@H](CCC(N)=O)C(=O)N[C@H](C(=O)N[C@H](C=O)Cc1ccccc1)C(C)C)[C@@H](C)CC)[C@@H](C)CC` [Compound 1] (Octanoyl-IQI[dQ]VF-aldehyde; N-terminus assumed) has an IC50 (human calpain-I) of 2900 ± 300 nM, an IC50 [1] of 4900 ± 300 nM and an IC50 [2] of 2300 ± 200 nM. For the same molecule, the IC50 [3] was 13000 ± 1000 nM and the IC50 (papain) was 160 ± 40 nM.

`CCCCCCC(=O)N[C@H](C(=O)N[C@@H](CCC(N)=O)C(=O)N[C@H](C(=O)N[C@H](CCC(N)=O)C(=O)N[C@H](C(=O)N[C@H](C=O)Cc1ccccc1)[C@@H](C)CC)[C@@H](C)CC)[C@@H](C)CC` [Compound 2] (Heptanoyl-IQI[dQ]IF-aldehyde; N-terminus assumed) gave an IC50 (human calpain-I) of 2700 ± 400 nM, an IC50 [1] of 3300 ± 300 nM and an IC50 [2] of 2300 ± 700 nM. The IC50 [4] was 30000 ± 10000 nM and the IC50 (papain) was 350 ± 30 nM.

`CC[C@H](C)[C@H](N)C(=O)N[C@@H](CCC(N)=O)C(=O)N[C@H](C(=O)N[C@H](CCC(N)=O)C(=O)N[C@H](C(=O)N[C@H](C=O)Cc1ccccc1)C(C)C)[C@@H](C)CC` [Compound 3] (H-IQI[dQ]VF-aldehyde) was tested, and the IC50 (human calpain-I) was 1800 ± 300 nM, the IC50 [1] was 430 ± 80 nM and the IC50 [2] was 330 ± 70 nM. For the same molecule, the “IC50 cell line MM.M1S” value [5] was “No inhibition”, the “IC50 cell line FR4” value [4, 6] was “No inhibition” and the “IC50 cell line U-937” value [3, 6] was “No inhibition”. For the same molecule, the “fold higher potency against the proteasome than 1 and 2” value (human 20S proteasome) was 6 fold and 10 fold and the IC50 (papain) was 70 ± 10 nM.
